Results taken from ChEMBL document CHEMBL4346689, “Novel benzenesulfonamide and 1,2-benzisothiazol-3(2H)-one-1,1-dioxide derivatives as potential selective COX-2 inhibitors” (Eur J Med Chem, 2019).
Blank lines part the entries; values can stand above or below the compound they belong to.

Tests used:
[1] = molecular target: T1, Prostaglandin G/H synthase 1 (Ovis aries, UniProt P05979); assay: Inhibition of ovine COX1 assessed as reduction in oxidized TMPD using arachidonic acid as substrate preincubated for 5 mins followed by substrate addition and measured after 2 mins by colorimetric assay
T1 sequence (P05979 whole entry): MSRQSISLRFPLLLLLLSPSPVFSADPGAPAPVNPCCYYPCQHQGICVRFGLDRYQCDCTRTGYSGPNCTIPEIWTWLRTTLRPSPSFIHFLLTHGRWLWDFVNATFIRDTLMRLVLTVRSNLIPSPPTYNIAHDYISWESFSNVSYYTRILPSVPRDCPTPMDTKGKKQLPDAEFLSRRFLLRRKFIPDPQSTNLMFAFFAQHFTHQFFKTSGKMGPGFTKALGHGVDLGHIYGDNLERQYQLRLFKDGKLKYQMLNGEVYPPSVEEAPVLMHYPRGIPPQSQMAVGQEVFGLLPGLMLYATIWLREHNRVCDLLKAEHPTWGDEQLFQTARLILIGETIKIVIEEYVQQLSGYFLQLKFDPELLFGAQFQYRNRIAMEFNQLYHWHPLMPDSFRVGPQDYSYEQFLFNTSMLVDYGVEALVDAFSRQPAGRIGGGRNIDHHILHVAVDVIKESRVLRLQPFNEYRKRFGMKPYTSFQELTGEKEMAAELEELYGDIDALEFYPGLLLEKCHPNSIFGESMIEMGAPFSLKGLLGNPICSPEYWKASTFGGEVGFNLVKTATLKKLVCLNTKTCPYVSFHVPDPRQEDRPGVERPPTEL

Rattus norvegicus [2] = assay: Antiinflammatory activity against carrageenan-induced paw oedema in albino rat assessed as hind paw thickness at 18 mg/kg, ip pretreated for 1 hr followed by carrageenan challenge and measured after 2 hrs by caliper method (reference value: 0.84 +/- 0.02 millimeter); type: functional
Procedure, shortened: (§1)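 Male albino rats, 150–200 g, six per group, housed at 27 °C on a 12/12 light-dark cycle. Given 18 mg/kg i.p.; control group left untreated. Right hind paw injected 1 h later with 0.1 mL 10% carrageenin. Paw thickness measured by skin caliper at 1, 2, 3 and 4 h after injection. Reported as mean ± S.D., n = 6; significance p < 0.05.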

Rattus norvegicus [3] = assay: Antiinflammatory activity in albino rat assessed as inhibition of carrageenan-induced paw edema at 18 mg/kg, ip pretreated for 1 hr followed by carrageenan challenge and measured after 4 hrs by caliper method relative to control; type: functional
Procedure, shortened: (§2)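 Carrageenin paw edema in male albino rats (150–200 g, n = 6 per group), 18 mg/kg i.p. 1 h before 0.1 mL 10% carrageenin into the right hind paw. Caliper thickness at 1–4 h. Percent edema inhibition derived from thickness change relative to the untreated control group.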

Rattus norvegicus [4] = assay: Antiinflammatory activity against carrageenan-induced paw oedema in albino rat assessed as hind paw thickness at 18 mg/kg, ip pretreated for 1 hr followed by carrageenan challenge and measured immediately by caliper method (reference value: 0.24 +/- 0.24 millimeter); type: functional
Rattus norvegicus [5] = assay: Antiinflammatory activity against carrageenan-induced paw oedema in albino rat assessed as hind paw thickness at 18 mg/kg, ip pretreated for 1 hr followed by carrageenan challenge and measured after 4 hrs by caliper method (reference value: 1.24 +/- 0.02 millimeter); type: functional; procedure, shortened: as §1
[6] = Ulcerogenicity in albino rat assessed as average severity score at 18 mg/kg, po administrated once daily for 3 successive days and measured after 6 hrs from last dose (reference value: 0); type: toxicity, organism-based; settings: in vivo
[7] = Ulcerogenicity in albino rat assessed as ulcer index at 18 mg/kg, po administrated once daily for 3 successive days and measured after 6 hrs from last dose (reference value: 0); type: toxicity, organism-based; settings: in vivo
Rattus norvegicus [8] = assay: Antiinflammatory activity in albino rat assessed as inhibition of carrageenan-induced paw edema at 18 mg/kg, ip pretreated for 1 hr followed by carrageenan challenge and measured after 1 hr by caliper method relative to control; type: functional; procedure, shortened: as §2
Rattus norvegicus [9] = assay: Antiinflammatory activity against carrageenan-induced paw oedema in albino rat assessed as hind paw thickness at 18 mg/kg, ip pretreated for 1 hr followed by carrageenan challenge and measured after 1 hr by caliper method (reference value: 0.73 +/- 0.03 millimeter); type: functional; procedure, shortened: as §1
Rattus norvegicus [10] = assay: Antiinflammatory activity against carrageenan-induced paw oedema in albino rat assessed as hind paw thickness at 18 mg/kg, ip pretreated for 1 hr followed by carrageenan challenge and measured after 3 hrs by caliper method (reference value: 0.94 +/- 0.02 millimeter); type: functional; procedure, shortened: as §1
[11] = Ulcerogenicity in albino rat assessed as incidence of gastric ulceration at 18 mg/kg, po administrated once daily for 3 successive days and measured after 6 hrs from last dose relative to control; type: toxicity, organism-based; settings: in vivo
Rattus norvegicus [12] = assay: Antiinflammatory activity in albino rat assessed as inhibition of carrageenan-induced paw edema at 18 mg/kg, ip pretreated for 1 hr followed by carrageenan challenge and measured after 3 hrs by caliper method relative to control; type: functional; procedure, shortened: as §2
Rattus norvegicus [13] = assay: Antiinflammatory activity in albino rat assessed as inhibition of carrageenan-induced paw edema at 18 mg/kg, ip pretreated for 1 hr followed by carrageenan challenge and measured after 2 hrs by caliper method relative to control; type: functional; procedure, shortened: as §2

IC50 [1]: 4.21 µM
SMILES: O=S(=O)(NCc1ccccc1)c1ccccc1-c1nnc(S)n1/N=C/c1ccc(Br)cc1

IC50 [1]: 3.68 µM
SMILES: O=S(=O)(NCc1ccccc1)c1ccccc1-c1nnc(SCc2ccccc2)o1

IC50 [1]: 1.98 µM
SMILES: O=C(N/N=C/c1ccccc1)C(C(=O)N/N=C/c1ccccc1)N1C(=O)c2ccccc2S1(=O)=O

IC50 [1]: 6.45 µM
SMILES: O=S(=O)(NCc1ccccc1)c1ccccc1-c1nnc(S)n1/N=C/c1ccccc1

IC50 [1]: 9.24 µM
SMILES: Cc1cc(-c2ccccc2)n(C(=O)c2ccccc2S(=O)(=O)NC(C)C)n1
Activity (Rattus norvegicus [2]): 0.36 mm
inhibition in vivo at 18 mg/kg (Rattus norvegicus [3]): 65.3%
Activity (Rattus norvegicus [4]): 0.24 mm
Activity (Rattus norvegicus [5]): 0.43 mm
Activity [6]: 0.2
UI [7]: 4
inhibition in vivo at 18 mg/kg (Rattus norvegicus [8]): 56.2%
Activity (Rattus norvegicus [9]): 0.32 mm
Activity (Rattus norvegicus [10]): 0.38 mm
Activity [11]: 20%
inhibition in vivo at 18 mg/kg (Rattus norvegicus [12]): 59.6%
inhibition in vivo at 18 mg/kg (Rattus norvegicus [13]): 57.1%

IC50 [1]: 5.71 µM
SMILES: O=S(=O)(NCc1ccccc1)c1ccccc1-c1nnc(S)n1/N=C/c1ccc(Cl)cc1

IC50 [1]: 12.2 µM
SMILES: CC(C)NS(=O)(=O)c1ccccc1C(=O)N1N=C(c2ccccc2)CC1=O
Activity (Rattus norvegicus [2]): 0.5 mm
inhibition in vivo at 18 mg/kg (Rattus norvegicus [3]): 56.5%
Activity (Rattus norvegicus [4]): 0.24 mm
Activity (Rattus norvegicus [5]): 0.54 mm
Activity [6]: 0.2
UI [7]: 4
inhibition in vivo at 18 mg/kg (Rattus norvegicus [8]): 42.5%
Activity (Rattus norvegicus [9]): 0.42 mm
Activity (Rattus norvegicus [10]): 0.52 mm
Activity [11]: 20%
inhibition in vivo at 18 mg/kg (Rattus norvegicus [12]): 44.7%
inhibition in vivo at 18 mg/kg (Rattus norvegicus [13]): 43.5%

IC50 [1]: 8.21 µM
SMILES: CCSc1nnc(-c2ccccc2S(=O)(=O)NCc2ccccc2)o1

The remaining lines, values behind:

SMILES: COc1ccc(/C=N/n2c(S)nnc2-c2ccccc2S(=O)(=O)NCc2ccccc2)cc1
IC50 [1]: 3.25 µM

SMILES: O=C(N/N=C/c1ccc(Cl)cc1)C(C(=O)N/N=C/c1ccc(Cl)cc1)N1C(=O)c2ccccc2S1(=O)=O
IC50 [1]: 7.65 µM

SMILES: O=C(N/N=C/c1ccc(F)cc1)C(C(=O)N/N=C/c1ccc(F)cc1)N1C(=O)c2ccccc2S1(=O)=O
IC50 [1]: 2.78 µM
Activity (Rattus norvegicus [2]): 0.4 mm
inhibition in vivo at 18 mg/kg (Rattus norvegicus [3]): 54.3%
Activity (Rattus norvegicus [4]): 0.24 mm
Activity (Rattus norvegicus [5]): 0.55 mm
Activity [6]: 1.2
UI [7]: 120
inhibition in vivo at 18 mg/kg (Rattus norvegicus [8]): 50.7%
Activity (Rattus norvegicus [9]): 0.36 mm
Activity (Rattus norvegicus [10]): 0.43 mm
Activity [11]: 100%
inhibition in vivo at 18 mg/kg (Rattus norvegicus [12]): 54.2%
inhibition in vivo at 18 mg/kg (Rattus norvegicus [13]): 52.4%

SMILES: Nn1c(S)nnc1-c1ccccc1S(=O)(=O)NCc1ccccc1
IC50 [1]: 2.98 µM
Activity (Rattus norvegicus [2]): 0.48 mm
inhibition in vivo at 18 mg/kg (Rattus norvegicus [3]): 49.2%
Activity (Rattus norvegicus [4]): 0.24 mm
Activity (Rattus norvegicus [5]): 0.63 mm
Activity [6]: 3.6
UI [7]: 360
inhibition in vivo at 18 mg/kg (Rattus norvegicus [8]): 39.7%
Activity (Rattus norvegicus [9]): 0.44 mm
Activity (Rattus norvegicus [10]): 0.56 mm
Activity [11]: 100%
inhibition in vivo at 18 mg/kg (Rattus norvegicus [12]): 45.4%
inhibition in vivo at 18 mg/kg (Rattus norvegicus [13]): 42.9%

SMILES: O=S(=O)(NCc1ccccc1)c1ccccc1-c1nnc(S)o1
IC50 [1]: 4.52 µM

SMILES: Cc1cc(-c2ccccc2)n(C(=O)C(C(=O)n2nc(C)cc2-c2ccccc2)N2C(=O)c3ccccc3S2(=O)=O)n1
IC50 [1]: 11.8 µM
Activity (Rattus norvegicus [2]): 0.41 mm
inhibition in vivo at 18 mg/kg (Rattus norvegicus [3]): 61.3%
Activity (Rattus norvegicus [4]): 0.24 mm
Activity (Rattus norvegicus [5]): 0.48 mm
Activity [6]: 0.2
UI [7]: 4
inhibition in vivo at 18 mg/kg (Rattus norvegicus [8]): 50.7%
Activity (Rattus norvegicus [9]): 0.36 mm
Activity (Rattus norvegicus [10]): 0.41 mm
Activity [11]: 20%
inhibition in vivo at 18 mg/kg (Rattus norvegicus [12]): 56.4%
inhibition in vivo at 18 mg/kg (Rattus norvegicus [13]): 51.2%

SMILES: Cc1ccc(-c2cc(C(F)(F)F)nn2-c2ccc(S(N)(=O)=O)cc2)cc1 [CELECOXIB]
Activity (Rattus norvegicus [2]): 0.44 mm
inhibition in vivo at 18 mg/kg (Rattus norvegicus [3]): 62.9%
Activity (Rattus norvegicus [4]): 0.24 mm
Activity (Rattus norvegicus [5]): 0.46 mm
Activity [6]: 0
UI [7]: 3
inhibition in vivo at 18 mg/kg (Rattus norvegicus [8]): 43.8%
Activity (Rattus norvegicus [9]): 0.41 mm
Activity (Rattus norvegicus [10]): 0.44 mm
Activity [11]: 0%
inhibition in vivo at 18 mg/kg (Rattus norvegicus [12]): 53.2%
inhibition in vivo at 18 mg/kg (Rattus norvegicus [13]): 47.6%

SMILES: COc1ccc2c(c1)c(CC(=O)O)c(C)n2C(=O)c1ccc(Cl)cc1 [INDOMETHACIN]
Activity [6]: 4.8
UI [7]: 480
Activity [11]: 100%
